{"source": "ChEMBL document CHEMBL1944571", "about": "“A bright approach to the immunoproteasome: development of LMP2/β1i-specific imaging probes” (Bioorg Med Chem, 2012)", "key": {"[1]": {"target": "T1, Proteasome subunit beta type-9 (Homo sapiens) (UniProt P28065)", "T1 sequence (whole entry)": "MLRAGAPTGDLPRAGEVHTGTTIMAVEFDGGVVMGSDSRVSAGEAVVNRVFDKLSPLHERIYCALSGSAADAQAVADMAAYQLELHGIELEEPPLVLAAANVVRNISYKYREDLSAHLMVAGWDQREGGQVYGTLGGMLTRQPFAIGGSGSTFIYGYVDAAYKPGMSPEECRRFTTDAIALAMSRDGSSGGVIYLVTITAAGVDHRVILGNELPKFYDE", "assay": "Effect on LMP2/beta1i cellular distribution in human PC3 cells after 4 hrs by fluorescence microscopy analysis in presence of UK101 treated 1.5 hrs before compound treatment", "assay_type": "cell-based", "settings": "PC-3", "how_it_was_run": "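PC-3 cells were grown on coverslips for 24–48 h, pretreated for 1.5 h with DMSO or 5 μM competitor, then given 15 μM probe for 4 h. Cells were washed, fixed in 4% paraformaldehyde, permeabilized with 0.2% Triton, and blocked. Where indicated, cells were stained with anti-LMP2 antibody, mounted with DAPI, and imaged by fluorescence microscopy, with intensity normalized to control.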"}, "[2]": {"target": "T1, Proteasome subunit beta type-9 (Homo sapiens)", "assay": "Binding affinity to LMP2/beta1i in human PC3 cells at 15 uM after 4 hrs by fluorescence microscopy analysis in presence of UK101 treated 1.5 hrs before compound treatment", "settings": "PC-3"}, "[3]": {"target": "T1, Proteasome subunit beta type-9 (Homo sapiens)", "assay": "Binding affinity to LMP2/beta1i in human PC3 cells after 4 hrs using typhoon imaging by gel fluorescence assay", "assay_type": "cell-based", "settings": "PC-3", "how_it_was_run": "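PC-3 cells were treated with probe or DMSO vehicle for 4 h, with an epoxomicin control. Cells were washed in HBSS and lysed on ice for 1 h in NP-40/Triton X-100 buffer with protease inhibitors. Equal protein was run on 12% SDS-PAGE after denaturing at 100°C, and gels were scanned for fluorescence (λex 635 nm, λem 665 nm).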"}, "[4]": {"target": "T1, Proteasome subunit beta type-9 (Homo sapiens)", "assay": "Binding affinity to LMP2/beta1i in human PC3 cells at 30 uM after 4 hrs by gel-fluorescence assay in presence of UK101-Lys-Cbz treated 1.5 hrs before compound treatment", "assay_type": "cell-based", "settings": "PC-3", "how_it_was_run": "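PC-3 cells were pretreated for 1.5 h with DMSO or 20 μM competitor, then incubated with 30 μM fluorescent probe for a further 4 h. Lysates were resolved by SDS-PAGE, and gels were imaged for in-gel fluorescence (λex 635 nm, λem 665 nm).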"}, "[5]": {"target": "T1, Proteasome subunit beta type-9 (Homo sapiens)", "assay": "Binding affinity to LMP2/beta1i in human PC3 cells at 30 uM after 4 hrs by fluorescence microscopy analysis in presence of UK101-Lys-Cbz treated 1.5 hrs before compound treatment", "assay_type": "cell-based", "settings": "PC-3"}, "[6]": {"target": "T1, Proteasome subunit beta type-9 (Homo sapiens)", "assay": "Binding affinity to LMP2/beta1i in human PC3 cells at 30 uM after 4 hrs by gel-fluorescence assay in presence of UK101 treated 1.5 hrs before compound treatment", "assay_type": "cell-based", "settings": "PC-3", "how_it_was_run": "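PC-3 cells were pretreated for 1.5 h with DMSO or 1 μM competitor, then given 30 μM fluorescent probe for a further 4 h. Cells were washed, lysed, resolved by SDS-PAGE, and gels were imaged for in-gel fluorescence (λex 635 nm, λem 665 nm).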"}, "[7]": {"target": "T2, Proteasome subunit beta type-6 (Mus musculus) (UniProt Q60692)", "T2 sequence (whole entry)": "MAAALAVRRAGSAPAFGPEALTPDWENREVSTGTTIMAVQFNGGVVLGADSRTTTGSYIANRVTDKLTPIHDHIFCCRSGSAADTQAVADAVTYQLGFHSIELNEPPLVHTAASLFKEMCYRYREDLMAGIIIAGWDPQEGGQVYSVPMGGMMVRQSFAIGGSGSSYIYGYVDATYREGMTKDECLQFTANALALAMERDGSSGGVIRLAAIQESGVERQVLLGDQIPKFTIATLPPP", "assay": "Binding affinity to LMPY/beta1 in mouse EL4 cells at 10 uM after 1.5 hrs by Western blotting", "assay_type": "cell-based", "how_it_was_run": "(§1)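 EL4 or PC-3 cells were exposed for 1.5 h to compound, DMSO vehicle, or 1 μM epoxomicin as positive control. Cells were washed in HBSS, lysed on ice for 1 h in non-denaturing NP-40/Triton buffer, and equal protein was resolved on 12% SDS-PAGE and blotted to PVDF. Blots were probed with subunit-specific antibodies and read by ECL. An upward band shift versus DMSO was scored as covalent modification.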"}, "[8]": {"target": "T3, Proteasome subunit beta type-9 (Mus musculus) (UniProt P28076)", "T3 sequence (whole entry)": "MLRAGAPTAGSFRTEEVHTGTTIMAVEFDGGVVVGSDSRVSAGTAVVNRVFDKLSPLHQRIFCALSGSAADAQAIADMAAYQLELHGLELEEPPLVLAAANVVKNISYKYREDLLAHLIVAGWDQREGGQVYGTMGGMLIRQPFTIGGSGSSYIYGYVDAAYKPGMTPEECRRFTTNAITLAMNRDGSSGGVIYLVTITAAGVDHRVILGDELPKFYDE", "assay": "Binding affinity to LMP2/beta1i in mouse EL4 cells at 1 uM after 1.5 hrs by Western blotting", "assay_type": "cell-based", "how_it_was_run": "as §1"}, "[9]": {"target": "T3, Proteasome subunit beta type-9 (Mus musculus)", "assay": "Binding affinity to LMP2/beta1i in mouse EL4 cells at 5 uM after 1.5 hrs by Western blotting", "assay_type": "cell-based", "how_it_was_run": "as §1"}, "[10]": {"target": "T4, Proteasome subunit beta type-8 (Homo sapiens) (UniProt P28062)", "T4 sequence (whole entry)": "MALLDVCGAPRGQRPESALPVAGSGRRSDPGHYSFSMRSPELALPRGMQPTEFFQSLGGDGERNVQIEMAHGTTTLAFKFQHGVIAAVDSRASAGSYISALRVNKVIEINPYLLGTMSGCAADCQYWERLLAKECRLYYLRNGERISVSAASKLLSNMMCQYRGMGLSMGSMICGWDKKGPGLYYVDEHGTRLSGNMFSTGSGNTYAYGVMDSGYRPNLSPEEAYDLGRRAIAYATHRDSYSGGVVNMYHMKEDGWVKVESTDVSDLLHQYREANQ", "assay": "Binding affinity to LMP7/beta5i in human PC3 cells at 10 to 20 uM after 1.5 hrs by Western blotting", "assay_type": "cell-based", "settings": "PC-3", "how_it_was_run": "as §1"}, "[11]": {"target": "T5, Proteasome subunit beta type-6 (Homo sapiens) (UniProt P28072)", "T5 sequence (whole entry)": "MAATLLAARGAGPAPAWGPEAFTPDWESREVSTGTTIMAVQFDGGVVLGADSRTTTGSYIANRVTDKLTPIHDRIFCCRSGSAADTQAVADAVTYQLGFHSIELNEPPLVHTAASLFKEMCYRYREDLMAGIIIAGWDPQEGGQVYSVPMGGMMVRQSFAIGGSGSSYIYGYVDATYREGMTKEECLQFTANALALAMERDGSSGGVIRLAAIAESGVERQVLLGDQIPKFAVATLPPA", "assay": "Binding affinity to LMPY/beta1 in human PC3 cells at 10 to 20 uM after 1.5 hrs by Western blotting", "assay_type": "cell-based", "settings": "PC-3", "how_it_was_run": "as §1"}, "[12]": {"target": "T6, Proteasome subunit beta type-5 (Mus musculus) (UniProt O55234)", "T6 sequence (whole entry)": "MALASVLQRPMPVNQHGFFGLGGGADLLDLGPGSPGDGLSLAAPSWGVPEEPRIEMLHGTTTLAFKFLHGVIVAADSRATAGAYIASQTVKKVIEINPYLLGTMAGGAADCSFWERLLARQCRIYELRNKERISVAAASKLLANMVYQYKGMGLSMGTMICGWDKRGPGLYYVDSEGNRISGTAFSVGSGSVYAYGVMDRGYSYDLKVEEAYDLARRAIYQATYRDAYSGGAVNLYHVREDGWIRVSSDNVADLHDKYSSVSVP", "assay": "Binding affinity to LMPX/[…] in mouse EL4 cells at 10 uM after 1.5 hrs by Western blotting", "assay_type": "cell-based", "how_it_was_run": "as §1"}, "[13]": {"target": "T7, Proteasome subunit beta type-8 (Mus musculus) (UniProt P28063)", "T7 sequence (whole entry)": "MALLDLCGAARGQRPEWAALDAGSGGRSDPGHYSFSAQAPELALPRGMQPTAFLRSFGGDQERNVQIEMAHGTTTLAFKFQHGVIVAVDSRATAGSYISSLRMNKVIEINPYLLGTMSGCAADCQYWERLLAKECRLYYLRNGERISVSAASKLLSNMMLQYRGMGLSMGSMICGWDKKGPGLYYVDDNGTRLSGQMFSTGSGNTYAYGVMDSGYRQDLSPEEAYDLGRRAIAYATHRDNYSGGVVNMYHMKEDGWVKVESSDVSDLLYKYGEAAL", "assay": "Binding affinity to LMP7/beta5i in mouse EL4 cells at 10 uM after 1.5 hrs by Western blotting", "assay_type": "cell-based", "how_it_was_run": "as §1"}, "[14]": {"target": "T3, Proteasome subunit beta type-9 (Mus musculus)", "assay": "Binding affinity to LMP2/beta1i in mouse EL4 cells at 10 uM after 1.5 hrs by Western blotting", "assay_type": "cell-based", "how_it_was_run": "as §1"}, "[15]": {"target": "T8, Proteasome Macropain subunit MB1 (Homo sapiens) (UniProt P28074)", "T8 sequence (whole entry)": "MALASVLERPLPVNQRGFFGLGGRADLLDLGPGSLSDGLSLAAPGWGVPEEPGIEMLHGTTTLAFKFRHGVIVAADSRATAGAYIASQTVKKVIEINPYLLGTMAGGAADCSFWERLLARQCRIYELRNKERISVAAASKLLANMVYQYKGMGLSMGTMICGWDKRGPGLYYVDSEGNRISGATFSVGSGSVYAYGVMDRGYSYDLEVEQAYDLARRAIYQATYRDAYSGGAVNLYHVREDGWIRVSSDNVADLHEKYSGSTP", "assay": "Binding affinity to LMPX/[…] in human PC3 cells at 10 to 20 uM after 1.5 hrs by Western blotting", "assay_type": "cell-based", "settings": "PC-3", "how_it_was_run": "as §1"}, "[16]": {"target": "T1, Proteasome subunit beta type-9 (Homo sapiens)", "assay": "Binding affinity to LMP2/beta1i in human PC3 cells at 10 to 80 uM after 1.5 hrs by Western blotting", "assay_type": "cell-based", "settings": "PC-3", "how_it_was_run": "as §1"}}, "note": "The source made the active and inactive calls. The calls are words filed in the database; no cut-off is given here.", "data": [{"smiles": "CCCCCCC(=O)N[C@@H](CCCCNC(=O)CCCCCNC(=O)COc1ccc(/C=C/c2ccc3n2[B-](F)(F)[N+]2=C(c4ccc[nH]4)C=CC2=C3)cc1)C(=O)N[C@@H](CC(C)C)C(=O)[C@@]1(CO[Si](C)(C)C(C)(C)C)CO1", "values": [{"measurement": "Activity", "setting": "[1]", "result": "inactive"}, {"measurement": "Activity", "setting": "[2]", "result": "inactive"}, {"measurement": "Activity", "setting": "[3]", "result": "Active"}, {"measurement": "Activity", "setting": "[4]", "result": "inactive"}, {"measurement": "Activity", "setting": "[5]", "result": "inactive"}, {"measurement": "Activity", "setting": "[6]", "result": "inactive"}]}, {"smiles": "CCCCCCC(=O)N[C@@H](CCCCNC(=O)OCc1ccccc1)C(=O)N[C@@H](CC(C)C)C(=O)[C@@]1(CO[Si](C)(C)C(C)(C)C)CO1", "values": [{"measurement": "Activity", "setting": "[7]", "result": "inactive"}, {"measurement": "Activity", "setting": "[8]", "result": "inactive"}, {"measurement": "Activity", "setting": "[9]", "result": "Active"}, {"measurement": "Activity", "setting": "[10]", "result": "inactive"}, {"measurement": "Activity", "setting": "[11]", "result": "inactive"}, {"measurement": "Activity", "setting": "[12]", "result": "inactive"}, {"measurement": "Activity", "setting": "[13]", "result": "inactive"}, {"measurement": "Activity", "setting": "[14]", "result": "Active"}, {"measurement": "Activity", "setting": "[15]", "result": "inactive"}, {"measurement": "Activity", "setting": "[16]", "result": "Active"}]}]}
